Results on two molecules are retold here after paper PMC5828885 (The Journal of investigative dermatology, 2017).

By logP is commonly meant a log measure of how a compound divides between an organic and an aqueous phase. Read a high logP as a more lipophilic compound. For orientation: logD means the decadic logarithm of the distribution of all forms, ionised or not, between an organic phase and buffer at a given pH.

In data set [1] the test system is mice. Nature of the data set: Multi-parameter microscopic imaging of tissue cryosections for CLDIs. The class given is in vivo, mice (Balb/c and C57BL/6). To be noted: 10mg/kg/day, 3-4 weeks. The method in brief: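 Mice (4-5 weeks old) received a 10mg/kg/day-equivalent drug diet for 3-4 weeks, then were CO2-euthanized. Liver, spleen and ears were washed in cold PBS, embedded in OCT, frozen at -80°C and cryosectioned at 5 μm. Sections were imaged by brightfield, Cy5 fluorescence and LC-PolScope polarization (dichroism, 623nm-filtered illumination) and compared with untreated tissue.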

The nature of data set [2]: LogP and LogD determination, 1-octanol/phosphate buffer partitioning. The data set is classed as physicochemical. The method in brief: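 Shake-flask partitioning in phosphate buffer pH 3/1-octanol 1:1 (v/v) at 25°C, thermostatted water bath, magnetic stirring for 24 h to equilibrate. Compound was introduced in organic solvent at maximum solubility. Both layers were assayed spectrophotometrically at 285nm against a standard curve. The apparent partition coefficient was converted to LogP and LogD (pH 7.4) by published equations.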

For data set [3], the system named is mice. The class given is in vivo, mice (Balb/c and C57BL/6). To be noted: 10mg/kg/day, 3-4 weeks; for Skin pigmentation (visual): mice, drug powder feed diet; for Skin pigmentation (OD values, 480nm and 535nm filters): mouse ears, n=3, p<0.01 vs untreated. The method in brief:
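Balb/c and C57BL/6 mice, 4-5 weeks old, fed ad libitum a drug powder diet targeting an oral dose equivalent of 10mg/kg/day for 3-4 weeks; untreated mice as controls. Ears were photographed by phone camera through single-band bandpass filters (480, 535, 623nm), flash/HDR off, no editing filters. Reflectance was quantified by image analysis (drug powder n=7, untreated n=3); one-way ANOVA, Tukey's HSD.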

Data set [4] is described as follows: In vitro assay for HCl salt precipitation in simulated lysosomal conditions. The data set is classed as physicochemical. The conditions noted are these: for Solubility behaviour in solution A (no chloride): compared with DMSO; for Precipitates by brightfield and Cy5 fluorescence microscopy in solution B: pH 4.5, 100mM chloride. The procedure, abridged: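 Lysosome-mimic buffers: 10mM sodium acetate pH 4.5 with 10mM CTAB (Solution A), plus 100mM NaCl (Solution B). A 7mM DMSO stock was added 1:100 into each buffer and shaken 2.5 h at varying speeds. Absorbance at 285nm was read against a buffer-plus-DMSO baseline; a decrease was taken as precipitation. Precipitate was imaged by brightfield and Cy5 fluorescence microscopy.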

The nature of data set [5]: Quantification of CFZ in tissues of treated mice. The conditions noted are these: 10mg/kg/day oral, 3-4 weeks. The data set is classed as in vivo, mice (Balb/c and C57BL/6). The procedure, abridged: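 4–5-week-old mice fed the test compound ad libitum in powdered chow; liver, spleen and ears (skin) harvested and rinsed in cold PBS. Tissue homogenized (sonication, or mechanical for ear) in RIPA with protease inhibitors, spun 15000 rpm, 4°C, 5 min. Supernatant extracted with xylenes, then 9M H2SO4 (each triplicate). A540−A750 against a 9M H2SO4 standard curve, normalized to organ weight.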

For data set [6] the following is noted: ref Baik et al., 2013; cited from earlier work.
Data set [7] relates to patients. To be noted: leprosy or MDR-TB patients; ref Maia et al., 2013, Tang et al., 2015; cited from earlier work.
The mark [8] stands for this setting: pH 4.5, 10 mM CTAB, 100mM chloride.

Take `OCCN=c1cc2n(-c3ccc(Cl)cc3)c3ccccc3nc-2cc1Nc1ccc(Cl)cc1` [compound 568]: in data set [1] (liver, spleen, skin), the “CLDIs accumulation in all tissues” value is “no evidence of CLDIs accumulation”. Moreover, in data set [2] (1-octanol/phosphate buffer pH 3, 25°C, 24 hours, mean, n=3), the LogP is on record as 6.69 ^2. Also, the “LogD @ pH 7.4” value in data set [2] (pH 7.4, from the apparent partition coefficient, 25°C, mean, n=3) is given as 5.42 ^3. In addition, in data set [3], the “Skin pigmentation (visual)” value was “visually evident”; the “Skin pigmentation (OD values, 480nm and 535nm filters)” value is “identical level of pigmentation as CFZ treated mice”. Moreover, the “Precipitation as hydrochloride salt in solution B” value in data set [4] (setting [8]) is “remains in solution”. The “Solubility behaviour in solution A (no chloride)” value in data set [4] (pH 4.5, 10 mM CTAB) is recorded as “remained soluble”. Besides, in data set [4], the “Precipitates by brightfield and Cy5 fluorescence microscopy in solution B” value was “no precipitates were observed”.

`CC(C)/N=c1\cc2n(-c3ccc(Cl)cc3)c3ccccc3nc-2cc1Nc1ccc(Cl)cc1` [CFZ, Clofazimine]: in data set [1], the “CLDIs in skin sections” value is “did not contain CLDIs”. The “CLDIs in liver and spleen” value in data set [1] (brightfield, fluorescence, diattenuation) is “CLDIs were observed”. The same molecule had a lipophilicity (logP) at 24 h in data set [2] (1-octanol/phosphate buffer 1:1 (v/v), pH 3) of 7.66. Besides, in data set [2] (1-octanol/phosphate buffer, pH 7.4), the logD at 24 h worked out at 5.76. Further, the “Tissue concentration of the drug in skin” value in data set [5] (n=3, mean ± SD) was found to be 0.16 ± 0.04 mg/g. In addition, in data set [5] (n=4, mean ± SD), the “Tissue concentration of the drug in liver” value is listed as 2.37 ± 0.62 mg/g and the “Tissue concentration of the drug in spleen” value amounted to 4.34 ± 0.41 mg/g. In data set [3], the “Skin pigmentation (visual)” value is listed as “visually evident”; the “Skin pigmentation (OD values, 480nm and 535nm filters)” value is reported as “significantly higher than the untreated group”. In addition, in data set [4] (setting [8]), the “Decrease in absorbance (285nm) in solution B” value is 4 fold and the “Precipitation as hydrochloride salt in solution B” value is reported as “precipitates out as hydrochloride salt”. Moreover, the “Solubility behaviour in solution A (no chloride)” value in data set [4] (pH 4.5, 10 mM CTAB) was “remained soluble”. The “Precipitates by brightfield and Cy5 fluorescence microscopy in solution B” value in data set [4] was “precipitates as a HCl salt form”. Besides, in data set [6], the “Concentration found in adipose tissue” value is 0.74 mgCFZ/gFat. In addition, the “Patients with skin pigmentation” value in data set [7] was “more than 94%”.
